ChEMBL document CHEMBL5346942, “Identification and analysis of small molecule inhibitors of FosB from Staphylococcus aureus” (RSC Med Chem, 2023)
≈ marks a conversion by molar mass, not a printed value.

Assays:
HepG2 = experiment: Cytotoxicity against human HepG2 cells assessed as reduction in cell viability at 64 ug/ml incubated for 24 hrs by resazurin dye based fluorescence analysis; assay type: toxicity; details: hepg2, 24 h, dose 64 µg/ml
Summary of the method: (§1)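 HEK-293 or HepG2 cells grown in DMEM with 10% FBS and 1% penicillin/streptomycin at 37 °C, 5% CO2. Positive control was 1% Triton X-100. Viability read by resazurin (2 mM stock) added for 24 h, measuring resorufin fluorescence.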

HEK293 = experiment: Cytotoxicity against HEK293 cells assessed as reduction in cell viability at 64 ug/ml incubated for 24 hrs by resazurin dye based fluorescence analysis; assay type: toxicity; details: human, hek293, 24 h, dose 64 µg/ml; summary of the method: as §1
Staphylococcus aureus [1] = experiment: Antibacterial activity against Staphylococcus aureus JE2 harboring […] assessed as fosfomycin MIC at 128 ug/ml incubated overnight by double dilution method; assay type: functional; details: dose 128 µg/ml
Summary of the method: (§2)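 S. aureus JE2 grown overnight at 37 °C on Mueller–Hinton agar; colonies suspended in MH broth to OD600 ~0.5, diluted 1:1000 and added to serial twofold dilutions of compound (water stocks 10 mg/mL). Incubated overnight at 37 °C; MIC read visually as the well with no growth. Sterile and growth control wells included. For combinations, fosfomycin diluted along one plate axis and inhibitor along the other, before the inoculum was added.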

Staphylococcus aureus [2] = experiment: Antibacterial activity against Staphylococcus aureus JE2 harboring […] assessed as reduction in bacterial growth incubated overnight by double dilution method; assay type: functional; summary of the method: as §2
[3] = molecular target: T1, Metallothiol transferase FosB (Staphylococcus aureus, UniProt Q5HDM4); experiment: Inhibition of Staphylococcus aureus FosB using L-cysteine as substrate assessed as inhibition constant for initial binding event by absorbance based DTNB assay
Staphylococcus aureus [4] = experiment: Antibacterial activity against Staphylococcus aureus JE2 harboring […] assessed as reduction in bacterial growth incubated overnight in presence of fosfomycin by double dilution method; assay type: functional; summary of the method: as §2
[5] = molecular target: T1, Metallothiol transferase FosB; experiment: Parabolic competitive inhibition of Staphylococcus aureus FosB using L-cysteine as substrate assessed as inhibition constant for second binding event by absorbance based DTNB assay
Summary of the method: (§3)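 FosB from S. aureus, steady-state Michaelis–Menten kinetics with L-cysteine as the thiol co-substrate (instead of BSH) and varied fosfomycin. Rates read by absorbance-based DTNB assay at several fixed inhibitor concentrations. Initial velocities globally fit to a parabolic competitive model (two inhibitor molecules bind). Ki1 is the first binding event, Ki2 the second.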

[6] = molecular target: T1, Metallothiol transferase FosB; experiment: Parabolic competitive inhibition of Staphylococcus aureus FosB using L-cysteine as substrate assessed as inhibition constant for initial binding event by absorbance based DTNB assay; summary of the method: as §3
[7] = molecular target: T1, Metallothiol transferase FosB; experiment: Competitive inhibition of Staphylococcus aureus FosB using L-cysteine as substrate assessed as inhibition constant for initial binding event by absorbance based DTNB assay
Staphylococcus aureus [8] = experiment: Antibacterial activity against Staphylococcus aureus harboring FosB; assay type: functional; summary of the method: as §2
Staphylococcus aureus [9] = experiment: Antibacterial activity against Staphylococcus aureus lacking FosB; assay type: functional

T1 sequence (Q5HDM4 whole entry): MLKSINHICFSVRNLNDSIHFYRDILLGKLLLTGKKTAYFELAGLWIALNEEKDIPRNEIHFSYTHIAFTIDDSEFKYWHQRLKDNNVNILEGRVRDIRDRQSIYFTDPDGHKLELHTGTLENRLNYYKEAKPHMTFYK

SMILES: O=P(O)(O)CCP(=O)(O)O
- Activity (HepG2): Non-Toxic
- Activity (HEK293): Non-Toxic

SMILES: CC(C)[C@H](O)P(=O)(O)O
- MIC (Staphylococcus aureus [1]): 8 µg/mL
- MIC (Staphylococcus aureus [2]): > 128 µg/mL
- Activity (HepG2): Non-Toxic
- Ki [3]: 3580 µM
- MIC (Staphylococcus aureus [4]): > 128 µg/mL
- Activity (HEK293): Non-Toxic

SMILES: CC(C(=O)O)C(=O)O [METHYLMALONIC ACID]
- Activity (HepG2): Non-Toxic
- Activity (HEK293): Non-Toxic

SMILES: C[C@H](CO)P(=O)(O)O
- MIC (Staphylococcus aureus [1]): 8 µg/mL
- MIC (Staphylococcus aureus [2]): > 128 µg/mL
- Activity (HepG2): Non-Toxic
- Ki [3]: 5290 µM
- MIC (Staphylococcus aureus [4]): > 128 µg/mL
- Activity (HEK293): Non-Toxic

SMILES: CC[C@@H](O)P(=O)(O)O
- MIC (Staphylococcus aureus [1]): 8 µg/mL
- Activity (HepG2): Non-Toxic
- Ki [3]: 1570 µM
- MIC (Staphylococcus aureus [4]): > 128 µg/mL
- Activity (HEK293): Non-Toxic

SMILES: O=C(O)CP(=O)(O)O [FOSFONET]
- MIC (Staphylococcus aureus [1]): 8 µg/mL
- MIC (Staphylococcus aureus [2]): > 128 µg/mL
- Ki [5]: 210 µM
- Activity (HepG2): Non-Toxic
- MIC (Staphylococcus aureus [4]): > 128 µg/mL
- Ki [6]: 900 µM
- Activity (HEK293): Non-Toxic

SMILES: O=C(O)CCP(=O)(O)O
- Activity (HepG2): Non-Toxic
- Activity (HEK293): Non-Toxic

SMILES: C[C@@H](C(=O)O)P(=O)(O)O
- MIC (Staphylococcus aureus [1]): 8 µg/mL
- MIC (Staphylococcus aureus [2]): > 128 µg/mL
- Ki [7]: 430 µM
- Activity (HepG2): Non-Toxic
- MIC (Staphylococcus aureus [4]): > 128 µg/mL
- Activity (HEK293): Non-Toxic

SMILES: C[C@@H]1O[C@@H]1P(=O)(O)O [FOSFOMYCIN]
- MIC (Staphylococcus aureus [2]): > 128 µg/mL
- Activity (HepG2): Non-Toxic
- MIC (Staphylococcus aureus [8]): 64 µg/mL (≈ 464 µM)
- MIC (Staphylococcus aureus [9]): 0.5 µg/mL (≈ 3.62 µM)
- Activity (HEK293): Non-Toxic
